TNAP act hi DEA: TNAP (human) activation, high acceptor; P05186; purified TNAP, CDP-star luminescence, 1 M DEA, 30 min; active compounds read high; 0 = EDTA background, 1 = DMSO-only activity; activation factor at 20 µM; 200,000 tested, under 10 active;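 active means activation factor at least 2 at 20 µM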
Target sequence (P05186 whole entry, looked up): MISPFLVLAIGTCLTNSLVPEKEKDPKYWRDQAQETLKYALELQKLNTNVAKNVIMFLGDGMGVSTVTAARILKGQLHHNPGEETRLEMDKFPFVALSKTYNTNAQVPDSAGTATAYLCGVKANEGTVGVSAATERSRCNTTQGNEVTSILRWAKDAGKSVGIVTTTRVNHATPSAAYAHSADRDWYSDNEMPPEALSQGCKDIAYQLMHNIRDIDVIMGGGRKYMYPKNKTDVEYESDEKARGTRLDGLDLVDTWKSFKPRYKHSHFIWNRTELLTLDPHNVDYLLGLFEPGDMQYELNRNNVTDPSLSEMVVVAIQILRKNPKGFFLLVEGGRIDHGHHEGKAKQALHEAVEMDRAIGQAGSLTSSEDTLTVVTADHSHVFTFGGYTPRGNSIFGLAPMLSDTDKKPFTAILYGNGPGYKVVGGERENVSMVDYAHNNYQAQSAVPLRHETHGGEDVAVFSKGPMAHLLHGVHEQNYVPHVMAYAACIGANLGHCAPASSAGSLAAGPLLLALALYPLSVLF
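Control set: EDTA negative control, DMSO positive control / Assay system: human TNAP / Quantity: TNAP 1/800 final / Evaluation: TNAP activation factor scaled between EDTA and DMSO control wells / Measured by: luminescent substrate turnover signal / Compound dosing: one dose, 20 µM / Times: 30 min enzyme reaction at room temperature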
TNAP inh hi DEA: blocks human TNAP under high phosphate acceptor concentration; purified TNAP, CDP-star luminescence, 1 M DEA; inhibition, % at 20 µM; hit rate 0.03% among 200,000; AID 1135;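 active means over 50% inhibition of tissue-nonspecific alkaline phosphatase at 20 µM in the single-dose screen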;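 further: plate controls were DMSO wells for no effect and EDTA-quenched wells as full inhibition for full effect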
TNAP inh noacc: inhibitors of human TNAP without phosphate acceptor; P05186; inhibition, % at 20 µM; purified TNAP, CDP-star luminescence, 30 min; AID 1012; hit rate 0.26% among 200,000;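 active means tissue-nonspecific alkaline phosphatase inhibition above about 50% at 20 µM in the single-dose screen, limit read from the data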;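 further: 0% = DMSO negative control and 100% = EDTA positive control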
Biofilm kill mix: mixture kills Candida albicans biofilm cells. C. albicans biofilm persisters + clotrimazole, fluorescence viability; primary screen in compound mixtures of four per well. inhibition, % at 7.6 µM. hit rate 0.02% among 120,000. AID 1242;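 active means inhibition above 30.3% in the primary screen of four-compound pools, then above 30% when the compound was retested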;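 further: compounds exposed to preformed 24 h biofilms for 48 h; 0% = untreated biofilm control and 100% = clotrimazole plus chlorhexidine kill blank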
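Assay system: C. albicans biofilms / Medium: RPMI/MOPS medium, pH 7.0 / Schedule: biofilm formation 24 h, compound exposure 48 h, 37 °C / Measured by: Alamar Blue fluorescence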
The depositor's hits bear a star. This is a sample that favours compounds with a hit; in the whole collection about 0.26% have one here.

How did COc1ccc(-c2[nH]ncc2CN2CCC(OCc3cccnc3)CC2)c(F)c1 do in these assays?
TNAP act hi DEA: 1.1; TNAP inh hi DEA: -7; TNAP inh noacc: 74*; Biofilm kill mix: 24

What do the screens show for `Nc1n[nH]c(-c2ccccc2)n1`?
TNAP act hi DEA: 1; TNAP inh hi DEA: -3; TNAP inh noacc: 35

What do the screens show for `O=C(O)/C=C\C(=O)NNC(=O)c1cc(-c2ccccc2)n[nH]1`?
Biofilm kill mix: 15

How did Cc1cc(SCC(=O)c2ccc(O)c(O)c2)nc2ccccc12 do in these assays?
TNAP act hi DEA: 1; TNAP inh hi DEA: 4; TNAP inh noacc: 72*; Biofilm kill mix: 9

How did CCc1c(C)[nH]c2nc3ccccc3n2c1=O do in these assays?
TNAP act hi DEA: 1; TNAP inh hi DEA: -1; TNAP inh noacc: 51*

Results for Cc1c(CCOC(=O)CC23CC4CC(CC(C4)C2)C3)sc[n+]1Cc1ccccc1 ?
TNAP act hi DEA: 0.6; TNAP inh hi DEA: 36; TNAP inh noacc: -2

Results for FC(F)(F)c1nc2ccccc2nc1N/N=C/c1c(Cl)cccc1Cl ?
TNAP act hi DEA: 0.9; TNAP inh hi DEA: 13; TNAP inh noacc: 6

What do the screens show for `O=C(CSc1nc(-c2ccccc2)cs1)NC(=O)NCc1ccco1`?
TNAP act hi DEA: 1; TNAP inh hi DEA: -5; TNAP inh noacc: -6

How did O=C(N/N=C/C=C/c1ccccc1[N+](=O)[O-])c1cc(-c2ccccc2)n[nH]1 do in these assays?
TNAP act hi DEA: 0.9; TNAP inh hi DEA: 7; TNAP inh noacc: 64*; Biofilm kill mix: 14

What do the screens show for `Cc1ccc(C)c(S(=O)(=O)Nc2ccc(O)c(Sc3ncn[nH]3)c2)c1`?
Biofilm kill mix: 8

Results for CC1=NN(c2ccccc2)C(=O)/C1=C\C=C\c1ccccc1 ?
Biofilm kill mix: 21

How did COc1ccc(C2CC(=O)Nc3n[nH]c(-c4ccccc4)c32)cc1OC (configuration not stated) do in these assays?
TNAP act hi DEA: 1; TNAP inh hi DEA: -1; TNAP inh noacc: 64*; Biofilm kill mix: -7

What do the screens show for `Cc1ccc2nc(SCC(=O)c3c(C)[nH]c4ccccc34)[nH]c2c1`?
TNAP act hi DEA: 1; TNAP inh hi DEA: 1; TNAP inh noacc: -45; Biofilm kill mix: 1

What do the screens show for `NS(=O)(=O)c1cccnc1Nc1c(Cl)cccc1Cl`?
TNAP act hi DEA: 0.5; TNAP inh hi DEA: 52*; TNAP inh noacc: 58*

How did COC(=O)c1cc(CNC(=O)c2cccc(Cl)c2Cl)ccc1OC do in these assays?
TNAP act hi DEA: 1; TNAP inh hi DEA: -3; TNAP inh noacc: -6; Biofilm kill mix: 10

Results for COc1cc(/C=C2\SC(c3ccccc3)=NC2=O)cc(Cl)c1O ?
TNAP act hi DEA: 0.8; TNAP inh hi DEA: 25; TNAP inh noacc: 52*; Biofilm kill mix: 6

Results for Cc1cccc(/C=N/n2c(-c3ccccn3)n[nH]c2=S)c1 ?
TNAP act hi DEA: 1; TNAP inh hi DEA: -2; TNAP inh noacc: 54*; Biofilm kill mix: 15

Results for COc1cc(/C=C2\SC(c3ccc(C)cc3)=NC2=O)ccc1O ?
TNAP act hi DEA: 0.6; TNAP inh hi DEA: 40; TNAP inh noacc: 36

Results for N/C(COc1ncn(-c2ccccc2)n1)=N\S(=O)(=O)c1ccc(Cl)cc1Cl ?
TNAP act hi DEA: 0.5; TNAP inh hi DEA: 48; TNAP inh noacc: 63*; Biofilm kill mix: 20

What do the screens show for `CCN(CC)C(=O)CNC(=O)Cc1ccc(Cl)cc1`?
TNAP act hi DEA: 1; TNAP inh hi DEA: 1; TNAP inh noacc: -3

How did CS(=O)(=O)n1nc(-c2ccc(Cl)cc2)nc1SCc1ccccc1 do in these assays?
TNAP act hi DEA: 1; TNAP inh hi DEA: 0; TNAP inh noacc: 68*

Results for O=C(O)c1cc(-c2ccccc2)n[nH]1 ?
TNAP act hi DEA: 1; TNAP inh hi DEA: 2; TNAP inh noacc: 86*; Biofilm kill mix: 11

Results for Cc1ccc(S(=O)(=O)Nc2ccc(O)c(Sc3ncn[nH]3)c2)cc1 ?
TNAP act hi DEA: 1; TNAP inh hi DEA: -4; TNAP inh noacc: 74*; Biofilm kill mix: -2

How did O=c1cc(CCl)[nH]c2nc3ccccc3n12 do in these assays?
Biofilm kill mix: 12

What do the screens show for `COc1ccc(Cn2nc(C)n(N(C)c3ncc(C(F)(F)F)cc3Cl)c2=O)cc1`?
TNAP act hi DEA: 1; TNAP inh hi DEA: -4; TNAP inh noacc: -6

How did O=C(N/N=C/c1ccco1)c1cc(-c2ccc(Br)s2)[nH]n1 do in these assays?
Biofilm kill mix: 16

What do the screens show for `O=C(N/N=C/c1ccco1)c1cc(-c2cccs2)[nH]n1`?
TNAP act hi DEA: 0.8; TNAP inh hi DEA: 15; TNAP inh noacc: 87*; Biofilm kill mix: 18

Results for CCOc1ccc(-n2c(C)nc(O)c2N=Nc2ccccc2)cc1 ?
TNAP act hi DEA: 0.9; TNAP inh hi DEA: 12; TNAP inh noacc: -2; Biofilm kill mix: 14

Results for Cc1[nH]n(-c2cccc3ccccc23)c(=O)c1/C=N/NC(=O)c1cccc([N+](=O)[O-])c1 ?
TNAP act hi DEA: 0.9; TNAP inh hi DEA: 12; TNAP inh noacc: 51*; Biofilm kill mix: 15

Results for CN(/N=C/c1cccnc1)c1cnc2ccccc2n1 ?
TNAP act hi DEA: 1.1; TNAP inh hi DEA: -6; TNAP inh noacc: -15; Biofilm kill mix: 5

What do the screens show for `CN(c1ccccc1)S(=O)(=O)c1cccc(C(=O)NCCc2ccc(O)c(O)c2)c1`?
TNAP act hi DEA: 0.9; TNAP inh hi DEA: 13; TNAP inh noacc: 51*; Biofilm kill mix: 16

Results for COc1ccc(/C=C2\SC(=S)N(CC3CCCO3)C2=O)cc1 (configuration not stated) ?
Biofilm kill mix: -10

Results for CCCCCCCCCOC(=O)C[n+]1csc(CCO)c1C ?
TNAP act hi DEA: 1; TNAP inh hi DEA: -1; TNAP inh noacc: 61*

How did O=C(CSc1n[nH]c(-c2ccccc2)n1)NC(=O)NCc1ccco1 do in these assays?
TNAP act hi DEA: 1.1; TNAP inh hi DEA: -7; TNAP inh noacc: 63*

Results for COc1ccc(/C=N/NC(=O)c2cc(C34CC5CC(CC(C5)C3)C4)[nH]n2)cc1O ?
TNAP act hi DEA: 1; TNAP inh hi DEA: 3; TNAP inh noacc: 94*

What do the screens show for `COc1ccc(O)c(-c2cc(-c3cccs3)[nH]n2)c1`?
TNAP act hi DEA: 1; TNAP inh hi DEA: -1; TNAP inh noacc: -115
